Screening data (PubChem BioAssay)
ARNT-TACC3 inh – disruptors of human ARNT/TACC3 interaction | inhibition, % at 9.99 µM | actives 0.66% (n = 390,000) | AlphaScreen His-ARNT PAS-B/GST-TACC3 binding, luminescence; TACC3 fragment carries E629A point mutation | Q9Y6A5;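 active = mean inhibition of replicates at least 50% and at least half of replicates each reaching 50%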;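 also: 0% = complete ARNT plus TACC3 wells and 100% = ARNT alone without TACC3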
CAL PDZ FP-1 – inhibitors of human CAL PDZ peptide binding; Q9HD26; purified CAL PDZ, TMR-peptide fluorescence polarization, 1 h; inhibition, % at 20 µM; actives 0.02% (n = 330,000); AID 504414;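 active = highest replicate inhibition of at least 40%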;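 also: plate controls were DMSO neutral control wells for no effect and unlabeled competitor peptide control wells for full effect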
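Test system: tagged CAL PDZ domain / Buffer or medium: sodium phosphate/NaCl buffer pH 7.4 with TCEP, IgG, Thesit / Reagent: TMR-labelled reporter peptide T*-PRC34 bound in PDZ groove / Compound dosing: single point, 20 µM / Schedule: 1 h incubation at room temperature before polarization reading / Technique: fluorescence polarization (mP) / Benchmarks: unlabelled peptide, DMSO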
CaV13 ICDI inh – Disruptors of the CACNA1D IQ motif to Ca2+-dependent inactivation inhibitor domain association, primary screening, Förster resonance energy transfer in intact living … | HEK cells, CFP/YFP FRET ICDI-IQ, plate reader, 10 min; percent FRET-ratio fall versus neutral wells | inhibition, % at 12.3 µM | actives 0.098% (n = 340,000) | AID 743397;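 active = mean replicate inhibition of at least 30% and at least 1% of replicates passing that level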;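 also: 0% = median of the neutral control wells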
CAL PDZ FP-2 – CAL PDZ (human) peptide binding inhibition; Q9HD26; purified CAL PDZ, TMR-peptide fluorescence polarization, 1 h; inhibition, % at 24.9 µM; actives 0.92% (n = 300,000);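 active = mean inhibition of at least 30% with at least half of replicates also reaching 30%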;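 also: 0% = DMSO neutral control and 100% = excess unlabeled competitor peptide PRC23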
* marks the source's active call; other numbers are inactive results. An excerpt weighted towards active compounds, which were near 1.2% of everything screened.

Screening Cc1ccc(S(=O)(=O)Nc2ccc3c(c2)C(=O)N([C@H](C)CO)C[C@@H](C)[C@H](CN(C)CC2CC2)OCCCC[C@@H](C)O3)cc1 returned ARNT-TACC3 inh 11.
`O=C(O)c1cc(Br)ccn1` gave ARNT-TACC3 inh -15, CAL PDZ FP-1 0, CaV13 ICDI inh -4 and CAL PDZ FP-2 -6.
`CCN(CC)S(=O)(=O)c1ccc(N2CCc3cc(OC)c(OC)cc3C2)nc1` gave ARNT-TACC3 inh 2, CAL PDZ FP-1 -1, CaV13 ICDI inh -4 and CAL PDZ FP-2 50*.
`Cc1cccc(C)c1N(CC(=O)N1CCOCC1)S(C)(=O)=O` gave ARNT-TACC3 inh -2, CaV13 ICDI inh -19 and CAL PDZ FP-2 44*.
For CCC1(C)NC(=O)N(CC(=O)c2cc(C)n(C3CC3)c2C)C1=O (stereo not drawn) the results were ARNT-TACC3 inh 2, CAL PDZ FP-1 -1, CaV13 ICDI inh -3 and CAL PDZ FP-2 -1.
Screening O=C(NCCCN1CCOCC1)c1cccc(S(=O)(=O)Nc2cc(Cl)ccc2Cl)c1 returned ARNT-TACC3 inh -4, CAL PDZ FP-1 -1, CaV13 ICDI inh -2 and CAL PDZ FP-2 38*.
`C[C@H](CO)N1C[C@H](C)[C@H](CN(C)C(=O)Nc2ccc(C(F)(F)F)cc2)Oc2ccc(NC(=O)NC3CCCCC3)cc2CC1=O` gave ARNT-TACC3 inh -11.
For Cc1cccc(N2CCN(C(=O)C3(S(=O)(=O)c4ccc(Cl)cc4)CC3)CC2)c1C the results were ARNT-TACC3 inh 50*, CAL PDZ FP-1 0, CaV13 ICDI inh -2 and CAL PDZ FP-2 5.
COc1ccccc1-c1ccc2c(c1)O[C@@H](CN(C)C(=O)c1cccnc1)[C@H](C)CN([C@H](C)CO)S2(=O)=O was read as ARNT-TACC3 inh -4.
For COc1ccc(C2C3=C(CCCC3=O)N(CC(=O)O)C3=C2C(=O)CCC3)cc1Cl the results were ARNT-TACC3 inh 7, CAL PDZ FP-1 0 and CaV13 ICDI inh active.
`Cc1nn(Cc2ccccc2)c(Cl)c1C(=O)NCc1ccco1` gave ARNT-TACC3 inh -1, CAL PDZ FP-1 -1, CaV13 ICDI inh 2 and CAL PDZ FP-2 59*.
C[C@@H](NC(=O)C[C@H]1C[C@H]2c3cc(NC(=O)c4ccc5c(c4)OCO5)ccc3O[C@H]2[C@@H](CO)O1)c1ccccc1 was read as ARNT-TACC3 inh 0.
`CCOC(=O)CC(=O)CSc1nc(C)cc(C)c1C#N` gave ARNT-TACC3 inh -1, CAL PDZ FP-1 -2, CaV13 ICDI inh -4 and CAL PDZ FP-2 39*.
`CC(Oc1ccccc1)C(=O)Nc1cccc(NC(=O)c2ccco2)c1` (stereo not drawn) gave ARNT-TACC3 inh -4, CaV13 ICDI inh -2 and CAL PDZ FP-2 118*.
O=C(N/N=C1/CC2C=CCC12)c1cccs1 (stereo not drawn) was read as ARNT-TACC3 inh -3, CAL PDZ FP-1 -1 and CAL PDZ FP-2 42*.
Screening O=C(Nc1cccc(O)c1)c1cc(-c2ccc3c(c2)OCO3)on1 returned ARNT-TACC3 inh 3, CAL PDZ FP-1 -3, CaV13 ICDI inh -7 and CAL PDZ FP-2 60*.
For C[C@@H]1CCCCO[C@@H](CN(C)S(=O)(=O)c2ccc(F)cc2)[C@@H](C)CN([C@H](C)CO)C(=O)c2cc(NC(=O)Nc3ccccc3)ccc2O1 the results were ARNT-TACC3 inh -13.
Screening c1ccc(NCCc2ccccn2)cc1 returned ARNT-TACC3 inh 6, CAL PDZ FP-1 0, CaV13 ICDI inh -6 and CAL PDZ FP-2 -2.
`S=C(Nc1cccnc1)NC1CC2CCC1C2` (stereo not drawn) gave ARNT-TACC3 inh 3, CAL PDZ FP-1 0, CaV13 ICDI inh -2 and CAL PDZ FP-2 38*.
Screening O=C(C[C@H]1C[C@@H]2c3cc(NS(=O)(=O)c4ccc(F)cc4)ccc3O[C@@H]2[C@H](CO)O1)NCCc1ccccc1 returned ARNT-TACC3 inh -7.
Screening CCCOc1ccc(C(=O)O)cc1 returned ARNT-TACC3 inh -3, CAL PDZ FP-1 1, CaV13 ICDI inh -1 and CAL PDZ FP-2 77*.
`C[C@@H]1CCCCO[C@H](CN(C)C(=O)Nc2ccc3c(c2)OCO3)[C@@H](C)CN([C@@H](C)CO)C(=O)c2cc(NS(=O)(=O)c3cn(C)cn3)ccc2O1` gave ARNT-TACC3 inh 3.
Screening CCOc1ccc2nc(NCCCNS(=O)(=O)c3ccc(F)cc3)c(C#N)cc2c1 returned ARNT-TACC3 inh 0, CAL PDZ FP-1 0 and CaV13 ICDI inh 33*.
`OCc1ccnc2c(O)cccc12` gave ARNT-TACC3 inh 66*, CAL PDZ FP-1 -1, CaV13 ICDI inh -9 and CAL PDZ FP-2 -2.
`CCCN(C)C[C@H]1Oc2cc(-c3ccc(C#N)cc3)ccc2S(=O)(=O)N([C@@H](C)CO)C[C@H]1C` gave ARNT-TACC3 inh 1.
CCNC(=O)Nc1ccc2c(c1)C(=O)N(C)[C@H]1CC[C@@H](CC(=O)NCC3CCCCC3)O[C@H]1CO2 was read as ARNT-TACC3 inh -4.
For C[C@@H]1CCCCO[C@H](CN(C)C(=O)Nc2ccc3c(c2)OCO3)[C@H](C)CN([C@H](C)CO)C(=O)c2cc(NC(=O)c3ccncc3)ccc2O1 the results were ARNT-TACC3 inh 5.
For CCCCNC(=O)CCc1c(C)nc2nc(-c3cc(OC)cc(OC)c3)nn2c1C the results were ARNT-TACC3 inh -6, CAL PDZ FP-1 -2, CaV13 ICDI inh -8 and CAL PDZ FP-2 -22.
CO[C@@H]1CN(C)C(=O)c2cc(NC(=O)Nc3ccccc3)ccc2OC[C@H](C)N(C(=O)CN(C)C)C[C@H]1C was read as ARNT-TACC3 inh -7.
`O=C(NCc1cccc(F)c1)C1CCC(=O)N(C2CCCC2)C1` (stereo not drawn) gave ARNT-TACC3 inh 13, CAL PDZ FP-1 0, CaV13 ICDI inh -15 and CAL PDZ FP-2 84*.
For CCOC(=O)N1CCN(C(=O)c2sc3nc(-c4ccc(F)cc4)cn3c2C)CC1 the results were ARNT-TACC3 inh -9, CAL PDZ FP-1 -1, CaV13 ICDI inh -5 and CAL PDZ FP-2 -1.
COc1ccc(/C=C(\C#N)C(=O)NCC(c2ccc(F)cc2)N2CCOCC2)cc1 (stereo not drawn) was read as ARNT-TACC3 inh 0, CAL PDZ FP-1 0, CaV13 ICDI inh -5 and CAL PDZ FP-2 78*.
CC(=O)Nc1ccc(S(=O)(=O)NCCc2c[nH]c3ccc(C)cc23)cc1 was read as ARNT-TACC3 inh 4, CAL PDZ FP-1 -2, CaV13 ICDI inh 18 and CAL PDZ FP-2 31*.
For Cc1cc(O)c(Sc2ccc(Cl)cc2)c(=O)[nH]1 the results were ARNT-TACC3 inh 0, CAL PDZ FP-1 1, CaV13 ICDI inh -5 and CAL PDZ FP-2 55*.
CN(C)C(=O)C[C@H]1CC[C@@H](NC(=O)NC2CCCCC2)[C@@H](CO)O1 was read as ARNT-TACC3 inh -14.
For O=C(Nc1cccnc1)c1cc(-c2ccc(Br)cc2)on1 the results were ARNT-TACC3 inh 6, CAL PDZ FP-1 0 and CaV13 ICDI inh -6.
C/C(=N\Nc1ccc2nncn2n1)c1ccccn1 was read as CaV13 ICDI inh -3.
